Results reported in publication PMC4467241 (Clinical Pharmacology in Drug Development, 2014).
Like-named read-outs stand apart in the source and are kept apart here. Marks after values point to notes of the source that are not given here.

Legend:
[1] = type: in vivo, human
In short: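 Heparinised plasma was taken predose and at 0.5–48 h, spun within 30 min and stored at −70 °C. Parent and metabolite were measured by SPE LC–MS/MS; noncompartmental AUC, with ANOVA on log values giving geometric-mean ratio and 90% CI.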

MRP3 = conditions: read-out: IC50 (MRP3 inhibition); weak inhibitor; no reference given; cited from earlier work
[2] = tested on: organic cation transporter (OCT)2; conditions: stated in introduction, no reference given; cited from earlier work
[3] = tested on: breast cancer resistance protein (BCRP); conditions: stated in introduction, no reference given; cited from earlier work
OAT3 [4] = conditions: stated in introduction, no reference given; cited from earlier work
[5] = Steady-state plasma pharmacokinetics of apremilast alone; type: in vivo, human; conditions: for CLss/F / Cmin: steady-state
In short: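 Test compound was given at 30 mg Q12h for 12 doses, with a single co-drug dose added on Day 8. Citrated plasma was sampled predose and at 0.5–12 h after the morning dose on Days 7 and 8, then assayed by liquid-liquid extraction LC–MS/MS. Noncompartmental AUC0–τ and Cmax were derived, with ANOVA on log values (treatment fixed, subject random), geometric-mean ratio with 90% CI, and Hodges–Lehmann tmax.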

OATP1B3 [6] = conditions: stated in introduction, no reference given; cited from earlier work
[7] = tested on: organic anion transporting polypeptide (OATP)1B1; conditions: stated in introduction, no reference given; cited from earlier work
[8] = cited from earlier work
[9] = tested on: multidrug resistance protein (MRP)1; conditions: stated in introduction, no reference given; cited from earlier work
OAT1 = conditions: read-out: IC50 (OAT1 inhibition); weak inhibitor; no reference given; cited from earlier work
MRP4 = conditions: stated in introduction, no reference given; cited from earlier work
P-glycoprotein (P-gp) [10] = conditions: in vitro; cited from earlier work
[11] = no reference given, cited from earlier work; for Apparent clearance: prior studies
MRP2 = conditions: in vitro, no reference printed, cited from earlier work
[12] = tested on: organic anion transporter (OAT)1; conditions: stated in introduction, no reference given; cited from earlier work
P-glycoprotein (P-gp) [13] = conditions: read-out: IC50 (P-gp inhibition); in vitro, weak inhibitor; cited from earlier work
BCRP = conditions: in vitro, no reference printed, cited from earlier work
OAT3 [14] = conditions: stated in introduction, no reference given; cited from earlier work; remark: listed apart in the source
OCT2 = conditions: stated in introduction, no reference given; cited from earlier work
OATP1B3 [15] = conditions: stated in introduction, no reference given; cited from earlier work; remark: listed apart in the source
OATP1B1 = conditions: read-out: IC50 (OATP1B1 inhibition); weak inhibitor; no reference given; cited from earlier work
[16] = healthy subjects, Apremilast 30 mg BID; cited from earlier work
[17] = 7-OH MTX in plasma after MTX 10 mg oral + Apremilast 30 mg Q12H (Day 8), N = 1
[18] = 7-OH MTX in plasma after MTX 10 mg oral alone (Day 1), N = 1
[19] = 7-OH MTX in plasma after MTX 12.5 mg oral + Apremilast 30 mg Q12H (Day 8), N = 1
[20] = 7-OH MTX in plasma after MTX 12.5 mg oral alone (Day 1), N = 1
[21] = 7-OH MTX in plasma after MTX 17.5 mg oral + Apremilast 30 mg Q12H (Day 8), N = 1
[22] = 7-OH MTX in plasma after MTX 17.5 mg oral alone (Day 1), N = 1
[23] = 7-OH MTX in plasma, ANOVA, N = 15
[24] = 7-OH MTX in plasma, all dose groups, N = 15, acceptance range 80–125%
[25] = Apremilast 30 mg Q12H alone (Day 7), plasma, N = 15, arithmetic mean (SD)
[26] = both, human, plasma, oral, 30 mg

CN(Cc1nc2c(N)nc(N)nc2[nH]c1=O)c1ccc(C(=O)N[C@@H](CCC(=O)O)C(=O)O)cc1 [7-OH MTX, 7-hydroxy methotrexate]
AUC0–t [1, 17]: 620 ng·h/mL
AUC0–∞ [1, 17]: 650 ng·h/mL
Cmax [1, 17]: 0.0329 µg/mL
t1/2 [1, 17]: 10.9 h
tmax [1, 17]: 6.00 h
AUC0–t [1, 18]: 430 ng·h/mL
AUC0–∞ [1, 18]: 460 ng·h/mL
Cmax [1, 18]: 0.021 µg/mL
t1/2 [1, 18]: 11.9 h
tmax [1, 18]: 5.98 h
AUC0–t [1, 19]: 1,670 hr ng/mL
AUC0–∞ [1, 19]: 1,820 hr ng/mL
Cmax [1, 19]: 0.0728 µg/mL
t1/2 [1, 19]: 12.0 h
tmax [1, 19]: 6.00 h
AUC0–t [1, 20]: 1,220 hr ng/mL
AUC0–∞ [1, 20]: 1,370 hr ng/mL
Cmax [1, 20]: 0.0528 µg/mL
t1/2 [1, 20]: 14.2 h
tmax [1, 20]: 6.00 h
tmax ([1]; 7-OH MTX in plasma after MTX 15 mg oral alone (Day 1), N = 6, median (range)): 7.52 (6.00–12.00) hr
AUC0–t [1, 21]: 1,170 hr ng/mL
AUC0–∞ [1, 21]: 1,290 hr ng/mL
Cmax [1, 21]: 0.0489 µg/mL
t1/2 [1, 21]: 12.2 h
tmax [1, 21]: 9.00 h
AUC0–t [1, 22]: 1,170 hr ng/mL
AUC0–∞ [1, 22]: 1,300 hr ng/mL
Cmax [1, 22]: 0.0454 µg/mL
t1/2 [1, 22]: 13.0 h
tmax [1, 22]: 6.00 h
tmax ([1]; 7-OH MTX in plasma after MTX 20 mg oral alone (Day 1), N = 6, median (range)): 7.54 (5.95–9.00) hr
Intra-subject CV% of AUC0–t [1, 23]: 19.89%
Intra-subject CV% of AUC0–∞ [1, 23]: 19.34%
Intra-subject CV% of Cmax [1, 23]: 17.84%
tmax median difference (“MTX + Apremilast” − “MTX”) ([1]; 7-OH MTX in plasma, all dose groups, N = 15, Hodges–Lehmann): 0.005 ^c hr
AUC0–t ratio of geometric means (“methotrexate + apremilast”/“methotrexate”) [1, 24]: 98.59
AUC0–∞ ratio of geometric means (“methotrexate + apremilast”/“methotrexate”) [1, 24]: 98.24
Cmax ratio of geometric means (“methotrexate + apremilast”/“methotrexate”) [1, 24]: 104.01
90% CI for Cmax, AUC0–t and AUC0–∞ versus FDA acceptance range of 80–125% ([1]; 7-hydroxy methotrexate, methotrexate with versus without apremilast): within the acceptance range for equivalency

CCOc1cc([C@@H](CS(C)(=O)=O)N2C(=O)c3cccc(NC(C)=O)c3C2=O)ccc1OC [APR, apremilast]
IC50 (MRP3): > 10 µM
Substrate of OCT2 [2]: not a substrate
Substrate of BCRP [3]: not a substrate
Substrate of OAT3 (OAT3 [4]): not a substrate
CLss/F ([5]; Apremilast 30 mg Q12H + MTX (Day 8), plasma, N = 13, arithmetic mean, excludes data with R^2 < 0.9): 156 ^b (86.3) mL/min
Cmin ([5]; Apremilast 30 mg Q12H + MTX (Day 8), plasma, N = 15, arithmetic mean (SD)): 242 (153) ng/mL
CLss/F [5, 25]: 153 (78.6) mL/min
Cmin [5, 25]: 248 (153) ng/mL
tmax median difference (“APR + MTX” − “APR”) ([5]; apremilast in plasma, 30 mg Q12H, N = 15, Hodges–Lehmann): 0 ^c hr
Cmax ratio of geometric means (“methotrexate + apremilast”/“apremilast”) ([5]; apremilast in plasma, 30 mg Q12H, N = 15, acceptance range 80–125%): 95.00
AUC0–τ ratio of geometric means (“methotrexate + apremilast”/“apremilast”) ([5]; apremilast in plasma, 30 mg Q12H, acceptance range 80–125%): 99.30
Intra-subject CV% of AUC0–τ ([5]; apremilast in plasma, ANOVA): 9.66%
Intra-subject CV% of Cmax ([5]; apremilast in plasma, ANOVA, N = 15): 12.07%
90% CI for Cmax and AUCtau versus FDA acceptance range of 80–125% ([5]; apremilast with versus without methotrexate): within the acceptance range for equivalency
AUC [5, 26]: 4.11 µg·h/mL
Cmax [5, 26]: 0.584 µg/mL
tmax [5, 26]: 2 h
Substrate of OATP1B3 (OATP1B3 [6]): not a substrate
Substrate of OATP1B1 [7]: not a substrate
Oral bioavailability ([8]; in humans): ~73%
Excreted unchanged in urine ([8]; orally administered): less than 3%
Inhibition of MRP1 [9]: does not inhibit
IC50 (OAT1): > 10 µM
Inhibition of MRP4 (MRP4): does not inhibit
Substrate of P-gp (P-glycoprotein (P-gp) [10]): substrate
Time by which steady-state is achieved ([11]; healthy volunteer studies, Apremilast administered BID): ≤ 36 h
Apparent clearance ([11]; in healthy subjects): ~10 L/h
Apparent clearance ([11]; in patients): 8.7 L/h
Inhibition of MRP2 (MRP2; listed as Apremilast): does not inhibit
Inhibition of MRP2 (MRP2; listed as apremilast): not an inhibitor
Substrate of OAT1 [12]: not a substrate
IC50 (P-glycoprotein (P-gp) [13]): > 50 µM
Inhibition of BCRP (BCRP; listed as Apremilast): does not inhibit
Inhibition of BCRP (BCRP; listed as apremilast): not an inhibitor
Inhibition of OAT3 (OAT3 [14]): does not inhibit
Inhibition of OCT2 (OCT2): does not inhibit
Inhibition of OATP1B3 (OATP1B3 [15]): does not inhibit
IC50 (OATP1B1): > 10 µM

CCOc1cc(C(CS(C)(=O)=O)N2C(=O)c3cccc(NC(C)=O)c3C2=O)ccc1OC1OC(C(=O)O)C(O)C(O)C1O (centres unmarked) [M12]
AUC relative to Apremilast [16]: approximately 1.7 fold
Cmax relative to Apremilast [16]: ~1.25 fold
